Test results as given in ChEMBL document CHEMBL3244147 (J Med Chem, 1978).
Activity calls are given as the source filed them. No cut-off for these calls is given here. Where a SMILES comes first, the peptide text is derived from it. The star is where a group is joined. NH(4-N(CH2CH2Cl)2-phenyl) = ClCCN(CCCl)c1ccc(N*)cc1; Cbz = O=C(OCc1ccccc1)*

How the values were obtained:
[1] = Toxicity in ip dosed CF1 mouse after 14 days of injection; format: organism-based; conditions: in vivo
Procedure, shortened: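 Female Carworth Farms mice, 16-20 g. Compound was suspended in 1% aqueous methylcellulose (ultrasonicated if insoluble) and diluted to doses of 4-324 mg/kg, given as 0.45 mL per mouse by a single intraperitoneal injection. Five mice per dose; survivors were counted at 14 days. LD50 is expressed in μmol/kg.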

Sarcoma-180 [2] = test: Antitumor activity against mouse Sarcoma 180 at 10 to 50% of LD50; format: functional
Procedure, shortened: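 Mice carrying well-advanced Sarcoma-180 tumours received a single intraperitoneal dose.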

Liver [3] = test: Prodrug conversion in mouse liver homogenate assessed as cleavage of labelled compound; format: ADME, tissue-based
[4] = Prodrug conversion in pig liver homogenate assessed as cleavage of labelled compound; format: ADME, tissue-based, Sus scrofa
Liver [5] = test: Prodrug conversion in guinea pig liver homogenate assessed as cleavage of labelled compound; format: ADME, tissue-based, Cavia porcellus
Liver [6] = test: Prodrug conversion in mouse liver homogenate assessed as release of labelled carbobenzyloxy-L-pro-lyl-L-leucine; format: ADME, tissue-based
[7] = Prodrug conversion in pig liver homogenate assessed as release of labelled carbobenzyloxy-L-pro-lyl-L-leucine; format: ADME, tissue-based, Sus scrofa
Liver [8] = test: Prodrug conversion in guinea pig liver homogenate assessed as release of labelled carbobenzyloxy-L-pro-lyl-L-leucine; format: ADME, tissue-based, Cavia porcellus
[9] = Drug metabolism assessed as bacterial collagenase-mediated compound disappearance after 24 hrs by TLC autoradiography; format: ADME
Procedure, shortened: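 14C-labelled substrate at 2 mg/mL in dimethyl sulfoxide. 0.3 mL of it was mixed with 0.95 mL of pH 7.3 barbiturate/acetate/NaCl buffer containing calcium acetate, actidione and DMSO; the reaction mixture was 28% DMSO. The buffer held 5 mg bacterial collagenase (375 units/mg). Controls had no enzyme, trypsin or bovine serum albumin. Products were followed by TLC autoradiography.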

Sarcoma-180 [10] = test: Drug metabolism assessed as mouse Sarcoma 180 homogenate-mediated compound disappearance after 24 hrs by TLC autoradiography; format: ADME; conditions: sarcoma-180, 24 h
Procedure, shortened: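 S-180 tumour tissue (0.85 g) was homogenised in cold pH 7.3 calcium acetate/DMSO buffer containing actidione, then spun at 5000 rpm for 10 min. The supernatant replaced enzyme in the collagenase-type assay with 14C-labelled substrate (2 mg/mL in DMSO) in 28% DMSO reaction mixture. Disappearance and products were read by TLC autoradiography.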

Liver [11] = test: Prodrug conversion in rat liver homogenate assessed as cleavage of labelled compound; format: ADME, tissue-based
Liver [12] = test: Prodrug conversion in rat liver homogenate assessed as release of labelled carbobenzyloxy-L-pro-lyl-L-leucine; format: ADME, tissue-based

## CC(C)C[C@H](NC(=O)[C@@H]1CCCN1C(=O)[C@@H](C)NC(=O)OC(C)(C)C)C(=O)NCC(=O)N1CCC[C@H]1C(=O)NCC(=O)Nc1ccc(N(CCCl)CCCl)cc1
[1]
  LD50 at 336 h: 94.5 µmol/kg

## CC(C)C[C@H](N)C(=O)NCC(=O)N1CCC[C@H]1C(=O)NCC(=O)Nc1ccc(N(CCCl)CCCl)cc1.O=C(O)C(F)(F)F (H-LGPG-{NH(4-N(CH2CH2Cl)2-phenyl)})
[1]
  LD50 at 336 h: 10.4 µmol/kg

## NCC(=O)N1CCC[C@H]1C(=O)NCC(=O)Nc1ccc(N(CCCl)CCCl)cc1.O=C(O)C(F)(F)F
[1]
  LD50 at 336 h: 19.7 µmol/kg

## CC(C)C[C@H](NC(=O)[C@@H]1CCCN1C(=O)OCc1ccccc1)C(=O)NCC(=O)N1CCC[C@H]1C(=O)NCC(=O)Nc1ccc(N(CCCl)CCCl)cc1 (Cbz-PLGPG-{NH(4-N(CH2CH2Cl)2-phenyl)})
[1]
  LD50 at 336 h: 123 µmol/kg
Sarcoma-180 [2]
  Activity: inactive

## CC(C)C[C@H](NC(=O)[C@@H]1CCCN1C(=O)[C@@H](Cc1ccccc1)NC(=O)OC(C)(C)C)C(=O)NCC(=O)N1CCC[C@H]1C(=O)NCC(=O)Nc1ccc(N(CCCl)CCCl)cc1
[1]
  LD50 at 336 h: 105 µmol/kg

## CC(C)C[C@H](NC(=O)[C@@H]1CCCN1C(=O)O[14CH2]c1ccccc1)C(=O)NCC(=O)N1CCC[C@H]1C(=O)NCC(=O)Nc1ccc(N(CCCl)CCCl)cc1
Liver [3]
  Drug metabolism: metabolite_detected
[4]
  Drug metabolism: metabolite_detected
Liver [5]
  Drug metabolism: metabolite_detected
Liver [6]
  Drug metabolism: metabolite_detected
[7]
  Drug metabolism: metabolite_detected
Liver [8]
  Drug metabolism: metabolite_detected
[9]
  Drug metabolism: metabolite_detected
Sarcoma-180 [10]
  Drug metabolism: metabolite_detected
Liver [11]
  Drug metabolism: metabolite_detected
Liver [12]
  Drug metabolism: metabolite_detected

## CC(C)C[C@H](NC(=O)[C@@H]1CCCN1C(=O)[C@H](N)Cc1ccccc1)C(=O)NCC(=O)N1CCC[C@H]1C(=O)NCC(=O)Nc1ccc(N(CCCl)CCCl)cc1.O=C(O)C(F)(F)F
[1]
  LD50 at 336 h: 106 µmol/kg

## CC(C)C[C@H](NC(=O)[C@@H]1CCCN1C(=O)[C@H](N)CCCCN)C(=O)NCC(=O)N1CCC[C@H]1C(=O)NCC(=O)Nc1ccc(N(CCCl)CCCl)cc1.O=C(O)C(F)(F)F
[1]
  LD50 at 336 h: 78 µmol/kg
Sarcoma-180 [2]
  Activity: inactive

## O=C(CNC(=O)[C@@H]1CCCN1C(=O)OCc1ccccc1)Nc1ccc(N(CCCl)CCCl)cc1
[1]
  LD50 at 336 h: 119 µmol/kg

## CC(C)C[C@H](NC(=O)[C@@H]1CCCN1C(=O)[C@@H](CCCCNC(=O)OC(C)(C)C)NC(=O)OC(C)(C)C)C(=O)NCC(=O)N1CCC[C@H]1C(=O)NCC(=O)Nc1ccc(N(CCCl)CCCl)cc1
[1]
  LD50 at 336 h: 100 µmol/kg
